Assay results collected from several papers.
PIK3CA E545K: Phosphatidylinositol 4,5-bisphosphate 3-kinase catalytic subunit alpha isoform (PIK3CA, Homo sapiens, UniProt P42336, E545K)
PIK3CA Q546K: Phosphatidylinositol 4,5-bisphosphate 3-kinase catalytic subunit alpha isoform (PIK3CA, Homo sapiens, UniProt P42336, Q546K)
PIK3CA E545A: Phosphatidylinositol 4,5-bisphosphate 3-kinase catalytic subunit alpha isoform (PIK3CA, Homo sapiens, UniProt P42336, E545A)
PIK3CA C420R: Phosphatidylinositol 4,5-bisphosphate 3-kinase catalytic subunit alpha isoform (PIK3CA, Homo sapiens, UniProt P42336, C420R)
PIK3CA E542K: Phosphatidylinositol 4,5-bisphosphate 3-kinase catalytic subunit alpha isoform (PIK3CA, Homo sapiens, UniProt P42336, E542K)
PIK3CA: Phosphatidylinositol 4,5-bisphosphate 3-kinase catalytic subunit alpha isoform (PIK3CA, Homo sapiens, UniProt P42336)
PIK3CA I800L: Phosphatidylinositol 4,5-bisphosphate 3-kinase catalytic subunit alpha isoform (PIK3CA, Homo sapiens, UniProt P42336, I800L)
PIK3CA M1043I: Phosphatidylinositol 4,5-bisphosphate 3-kinase catalytic subunit alpha isoform (PIK3CA, Homo sapiens, UniProt P42336, M1043I)

SMILES | target | assay | setting | remaining binding [%]
CN(C)c1nccc(-c2cnn3ncccc23)n1 | PIK3CA E545K | binding | 1 µM | 83
CN1CCN(c2ccc(Nc3nccc(-c4ccccc4)n3)cc2C(F)(F)F)CC1 | PIK3CA Q546K | binding | 10 µM | 68
COc1cnc(Nc2cccc(S(N)(=O)=O)c2)nc1N1CCN(c2ccccc2)C(=O)C1 | PIK3CA E545A | binding, competition with immobilised ligand | 1 µM | 98
Nc1ncc2c(n1)-c1c([nH]c3ccc(C#CC4CC4)cc13)CCCC2 | PIK3CA C420R | binding, competition with immobilised ligand | 1 µM | 86
CCN1CCN(Cc2ccc(C(=O)Nc3ccc(C)c(Oc4ccc5c(c4)CC(=O)N5)c3)cc2C(F)(F)F)CC1 | PIK3CA E545A | binding, competition with immobilised ligand | 1 µM | 71
C[C@@H]1CCN(c2nccc(-c3cnn4ncccc34)n2)C1 | PIK3CA E542K | binding | 1 µM | 82
O=C(NCCCC1CCCCC1)c1ccc(CNC(=O)c2cnn(-c3ccccc3)c2C(F)(F)F)cc1 | Phosphatidylinositol 4,5-bisphosphate 3-kinase catalytic subunit alpha isoform (PIK3CA, Homo sapiens, UniProt P42336, H1047L) | cell-free assay, competition with immobilised ligand | 0.1 µM | 86
COc1ncc2cc3ccccc3nc2c1C#N | PIK3CA E545K | cell-free assay, competition with immobilised ligand | 5 µM | 100
F[C@@H]1CCN(c2nccc(-c3cnn4ncccc34)n2)C1 | PIK3CA E545K | binding | 1 µM | 100
CNC(=O)[C@@H]1CC[C@@H](n2c(-c3ccc4cnccc4c3)nc3ccc(C(=O)NCc4cccc(C(N)=O)c4)cc32)C1 | PIK3CA | binding, competition with immobilised ligand | 1 µM | 100
CN(C)CC#Cc1ccc(OCCCc2sc(N3CCc4cccc(C(=O)Nc5nc6ccccc6s5)c4C3)nc2C(=O)O)c(F)c1 | PIK3CA Q546K | cell-free assay, competition with immobilised ligand | 1 µM | 79
CCN(CC)Cc1cc(Nc2ccnc3cc(Cl)ccc23)ccc1O | PIK3CA | cell-free assay, competition with immobilised ligand | 0.1 µM | 97
O=C(Nc1c[nH]nc1C(=O)NC1CCNCC1)c1cc(F)cc(F)c1 | PIK3CA E545A | binding, competition with immobilised ligand | 1 µM | 100
CNCc1ccccc1-c1csc([C@H](C)Nc2nc(C)nc3cc(OC)c(OC)cc23)c1 | PIK3CA I800L | cell-free assay, competition with immobilised ligand | 1 µM | 81
O=C(c1ccc(Nc2ncc(Cl)c(-c3cc4ccccc4s3)n2)cc1)N1CCC(N2CCCC2)CC1 | PIK3CA E542K | binding, competition with immobilised ligand | 1 µM | 97
c1cnn2ncc(-c3ccnc(N4CCC45COC5)n3)c2c1 | PIK3CA Q546K | binding | 1 µM | 63
c1ccc(N2CCN(Cc3nc4ccccc4[nH]3)CC2)nc1 | PIK3CA | cell-free assay, competition with immobilised ligand | 1 µM | 100
Cc1c(-c2ccccc2)oc2c(C(=O)OCCN3CCCCC3)cccc2c1=O | PIK3CA | cell-free assay, competition with immobilised ligand | 10 µM | 100
C[C@@H](c1ccc(-n2cnc3c(N)ncnc32)cc1)N1CCc2nn(C)c(Cc3ccccc3)c2C1=O | PIK3CA E542K | binding, competition with immobilised ligand | 0.1 µM | 83

SMILES | target | assay | setting | remaining binding [%]
CCS(=O)(=O)c1cc2cc(C[C@](O)(CC(C)(C)c3ccc(F)cc3C(N)=O)C(F)(F)F)[nH]c2cn1 | PIK3CA I800L | cell-free assay, competition with immobilised ligand | 1 µM | 73
C=CC(=O)N1CCC(C(=O)NCC(=O)N2CCN(c3nc(-c4cnc(N)nc4C(F)F)nc(N4CCOCC4)n3)CC2)CC1 | PIK3CA E545K | binding, competition with immobilised ligand | 1 µM | 0
CN([C@@H]1CCc2c(CC(=O)O)c3cc(S(C)(=O)=O)ccc3n2C1)S(=O)(=O)c1ccc(F)cc1 | PIK3CA Q546K | cell-free assay, competition with immobilised ligand | 1 µM | 100
CN1CCN(c2ccc(Nc3nccc(-c4cccc([N+](=O)[O-])c4)n3)cc2C(F)(F)F)CC1 | PIK3CA Q546K | binding | 10 µM | 37
N#Cc1ccccc1CSc1nnc2c(n1)[nH]c1ccccc12 | PIK3CA | binding, competition with immobilised ligand | 10 µM | 100
COc1cnc(Nc2cccc(S(N)(=O)=O)c2)nc1N1CCN(c2ccccc2)CC1 | PIK3CA M1043I | binding, competition with immobilised ligand | 1 µM | 79
O=C(c1ccc(Nc2nccc(-c3cc4ccccc4s3)n2)cc1)N1CCC(N2CCCC2)CC1 | PIK3CA C420R | binding, competition with immobilised ligand | 1 µM | 88
O=C(NCC1CCOCC1)c1n[nH]cc1NC(=O)c1c(F)cccc1F | PIK3CA E542K | binding, competition with immobilised ligand | 1 µM | 78
O=C(c1ccc(Nc2ncc(Cl)c(-c3ccc(Cl)s3)n2)cc1)N1CCC(N2CCCC2)CC1 | PIK3CA E542K | binding, competition with immobilised ligand | 1 µM | 100
N[C@@H]1CCN(c2nccc(-c3cnn4ncccc34)n2)C1 | PIK3CA I800L | binding | 1 µM | 71
O=C(N1CCS(=O)(=O)CC1)N1C[C@H](c2ccc(OC(F)(F)F)cc2)C[C@H](c2nc(C3CC3)no2)C1 | PIK3CA Q546K | cell-free assay, competition with immobilised ligand | 1 µM | 83
CN(CCCC(F)(F)F)c1nccc(-c2cnn3ncccc23)n1 | PIK3CA E545K | binding | 1 µM | 100
c1cncc(-c2cccc(Nc3nccc(NC4CCCCC4)n3)c2)c1 | PIK3CA C420R | binding, competition with immobilised ligand | 10 µM | 73
CCCOc1ccc([C@H]2[C@H](C(=O)O)[C@@H](c3ccc4c(c3)OCO4)CN2CC(=O)Nc2c(CC)cccc2CC)cc1 | PIK3CA E545A | cell-free assay, competition with immobilised ligand | 1 µM | 92
O=C(NCCCN1CCOCC1)c1ccc(Nc2ncc(Cl)c(-c3ccc(Cl)s3)n2)cc1 | Phosphatidylinositol 4,5-bisphosphate 3-kinase catalytic subunit alpha isoform (PIK3CA, Homo sapiens, UniProt P42336, H1047Y) | binding, competition with immobilised ligand | 1 µM | 95
CN(C)c1nccc(-c2cnc3ncccn23)n1 | PIK3CA I800L | binding | 1 µM | 63
O=C(NCCCN1CCOCC1)c1ccc(Nc2nccc(-c3cc4ccccc4s3)n2)cc1 | PIK3CA M1043I | binding, competition with immobilised ligand | 1 µM | 80
CN(C)c1ncc(F)c(-c2cnn3ncccc23)n1 | PIK3CA E542K | binding | 1 µM | 69
